Source: ChEMBL document CHEMBL1123804, “Beta-substituted cysteines as sequestering agents for ethanol-derived acetaldehyde in vivo” (1987)

Key:
Type in all cases: functional
[1] = tested on: Rattus norvegicus; assay: Compound tested for the percentage of administered dose excreted in rat urine was determined in 0-24 hr
Summary of the method: (§1)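 Labeled material (14C on the acetaldehyde part, with unlabeled carrier, in water) was dosed at 8.0 mmol/kg, 1.0 mL/100 g, to two overnight-fasted male Sprague-Dawley-descent rats (207 g, 247 g) kept in all-glass metabolism cages. Urine was collected separately at 2, 4, 8, 16 and 24 h. Duplicate samples were counted by liquid scintillation, and results are averaged ± SD across the two animals.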

[2] = tested on: Rattus norvegicus; assay: Compound tested for the percentage of administered dose excreted in rat urine was determined in 0-2 hr; summary of the method: as §1
[3] = tested on: Rattus norvegicus; assay: Compound tested for the percentage of administered dose excreted in rat urine was determined in 16-24h; summary of the method: as §1
[4] = tested on: Rattus norvegicus; assay: Compound tested for the percentage of administered dose excreted in rat urine was determined in 2-4h; summary of the method: as §1
[5] = tested on: Rattus norvegicus; assay: Compound tested for the percentage of administered dose excreted in rat urine was determined in 4-8h; summary of the method: as §1
[6] = tested on: Rattus norvegicus; assay: Compound tested for the percentage of administered dose excreted in rat urine was determined in 8-16h; summary of the method: as §1
[7] = tested on: Rattus norvegicus; assay: Compound tested for the percentage of administration dose excreted in rat feces was determined in 0-24 hr
Summary of the method: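 A radiolabeled dose (14C in the acetaldehyde moiety, with carrier, in water) of 8.0 mmol/kg at 1.0 mL/100 g went to two overnight-fasted male Sprague-Dawley-descent rats (207 g, 247 g) in all-glass metabolism cages. Feces collected over 24 h were lyophilized and pulverized, and 250-mg samples were combusted to 14CO2 for scintillation counting. Values are the mean ± SD of two animals.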

[8] = organism: Rattus norvegicus; assay: Compound tested for the percentage of CO2 expired in rat was determined in 4-8h
Summary of the method: (§2)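 14C label on the acetaldehyde moiety, diluted with unlabeled carrier in water and given at 8.0 mmol/kg (1.0 mL/100 g; radioactivity of the solution counted in duplicate). Two male Sprague-Dawley-descent rats (207 g, 247 g) were fasted overnight and housed in all-glass metabolism cages. Expired CO2 went into two successive cold methoxyethanol/ethanolamine (2:1) traps, sampled at 2, 4, 8, 16 and 24 h. Duplicates were counted by liquid scintillation, and values are the mean ± SD of two animals.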

[9] = organism: Rattus norvegicus; assay: Compound tested for the percentage of CO2 expired in rat was determined in 8-16h; summary of the method: as §2
[10] = organism: Rattus norvegicus; assay: Compound tested for the percentage of CO2 expired in rat was determined in 0-2 hr; summary of the method: as §2
[11] = organism: Rattus norvegicus; assay: Compound tested for the percentage of CO2 expired in rat was determined in 16-24h; summary of the method: as §2
[12] = organism: Rattus norvegicus; assay: Compound tested for the percentage of CO2 expired in rat was determined in 2-4h; summary of the method: as §2
[13] = organism: Rattus norvegicus; assay: Compound tested for the percentage of CO2 expired in rat was determined in 0-24 hr; summary of the method: as §2

SMILES: CC1N[C@@H](C(=O)O)C(C)(C)S1 (stereo partly drawn)
- Excreted [1]: 79.2%
- Excreted [2]: 36.3%
- Excreted [3]: 1.18%
- Excreted [4]: 25.9%
- Excreted [5]: 12.7%
- Excreted [6]: 3.12%
- Excreted [7]: 1.38%
- Excreted [8]: 1.36%
- Excreted [9]: 0.48%
- Excreted [10]: 2.01%
- Excreted [11]: 0.28%
- Excreted [12]: 1.7%
- Excreted [13]: 5.83%
